In ChEMBL document CHEMBL1153925, “Synthesis, characterization and biological activity of ring-substituted 6-benzylamino-9-tetrahydropyran-2-yl and 9-tetrahydrofuran-2-ylpurine derivatives” (Bioorg Med Chem, 2009):

Legend:
BJ = assay: Cytotoxicity against human BJ cells after 72 hrs by MTT assay; assay type: ADME, cell-based
Nicotiana tabacum = assay: Cytokinin activity in tobacco callus assessed as stimulation of callus growth at 1 uM relative to 6-benzylaminopurine; assay type: functional
[1] = Stability assessed as compound peak area at pH 7 after 1 hr by HPLC-PDA method; assay type: physicochemical; details: read-out: Stability
Procedure, shortened: (§1)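 10^-2 M methanol solution diluted to 10^-4 M in McIlvaine buffer at pH 3, 4, 5, 6 or 7, then incubated at 25 °C. Direct injection onto reversed-phase C18 after 1 h and again after 24 h. Methanol/15 mM formic acid (pH 4, ammonium) gradient at 0.3 mL/min, PDA at 270 nm. Parent and released free base (m-topolin) reported as peak area %.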

[2] = Stability assessed as compound peak area at pH 6 after 1 hr by HPLC-PDA method; assay type: physicochemical; details: read-out: Stability; procedure, shortened: as §1
[3] = Stability assessed as compound peak area at pH 5 after 1 hr by HPLC-PDA method; assay type: physicochemical; details: read-out: Stability; procedure, shortened: as §1
[4] = Stability assessed as compound peak area at pH 4 after 1 hr by HPLC-PDA method; assay type: physicochemical; details: read-out: Stability; procedure, shortened: as §1
[5] = Stability assessed as compound peak area at pH 3 after 1 hr by HPLC-PDA method; assay type: physicochemical; details: read-out: Stability; procedure, shortened: as §1
[6] = Stability assessed as compound peak area at pH 7 after 24 hrs by HPLC-PDA method; assay type: physicochemical; details: read-out: Stability; procedure, shortened: as §1
[7] = Stability assessed as compound peak area at pH 6 after 24 hrs by HPLC-PDA method; assay type: physicochemical; details: read-out: Stability; procedure, shortened: as §1
[8] = Stability assessed as compound peak area at pH 5 after 24 hrs by HPLC-PDA method; assay type: physicochemical; details: read-out: Stability; procedure, shortened: as §1
[9] = Stability assessed as compound peak area at pH 4 after 24 hrs by HPLC-PDA method; assay type: physicochemical; details: read-out: Stability; procedure, shortened: as §1
[10] = Stability assessed as compound peak area at pH 3 after 24 hrs by HPLC-PDA method; assay type: physicochemical; details: read-out: Stability; procedure, shortened: as §1
Amaranthus = assay: Cytokinin activity in cotyledons assessed as dark induction of betacyanin synthesis at 100 uM relative to 6-benzylaminopurine; assay type: functional
Triticum aestivum = assay: Cytokinin activity in wheat leaf assessed as stimulation of retention of chlorophyll in excised leaves at 0.1 mM relative to 6-benzylaminopurine; assay type: functional
K562 = assay: Cytotoxicity against human K562 cells after 72 hrs by Calcein AM assay; assay type: ADME, cell-based; details: K562, 72 h
MCF7 = assay: Cytotoxicity against human MCF7 cells after 72 hrs by Calcein AM assay; assay type: ADME, cell-based; details: MCF7, 72 h
[11] = Stability assessed as free base release at pH 7 after 1 hr by HPLC-PDA method; assay type: physicochemical; details: pH 7, 1 h; procedure, shortened: as §1
[12] = Stability assessed as free base release at pH 6 after 1 hr by HPLC-PDA method; assay type: physicochemical; details: pH 6, 1 h; procedure, shortened: as §1
[13] = Stability assessed as free base release at pH 5 after 1 hr by HPLC-PDA method; assay type: physicochemical; details: pH 5, 1 h; procedure, shortened: as §1
[14] = Stability assessed as free base release at pH 4 after 1 hr by HPLC-PDA method; assay type: physicochemical; details: pH 4, 1 h; procedure, shortened: as §1
[15] = Stability assessed as free base release at pH 3 after 1 hr by HPLC-PDA method; assay type: physicochemical; details: pH 3, 1 h; procedure, shortened: as §1
[16] = Stability assessed as free base release at pH 7 after 24 hr by HPLC-PDA method; assay type: physicochemical; details: pH 7, 24 h; procedure, shortened: as §1
[17] = Stability assessed as free base release at pH 6 after 24 hr by HPLC-PDA method; assay type: physicochemical; details: pH 6, 24 h; procedure, shortened: as §1
[18] = Stability assessed as free base release at pH 5 after 24 hr by HPLC-PDA method; assay type: physicochemical; details: pH 5, 24 h; procedure, shortened: as §1
[19] = Stability assessed as free base release at pH 4 after 24 hr by HPLC-PDA method; assay type: physicochemical; details: pH 4, 24 h; procedure, shortened: as §1
[20] = Stability assessed as free base release at pH 3 after 24 hr by HPLC-PDA method; assay type: physicochemical; details: pH 3, 24 h; procedure, shortened: as §1

remaining at 1 h [1]: 99.9% | remaining at 1 h [2]: 99.8% | remaining at 1 h [3]: 99.5% | remaining at 1 h [4]: 99.5% | remaining at 1 h [5]: 98.8% | remaining at 24 h [6]: 99.8% | remaining at 24 h [7]: 99.3% | remaining at 24 h [8]: 99.2% | remaining at 24 h [9]: 93.9% | remaining at 24 h [10]: 39.6% | Activity [11]: 0.1% | Activity [12]: 0.2% | Activity [13]: 0.5% | Activity [14]: 0.5% | Activity [15]: 1.2% | Activity [16]: 0.2% | Activity [17]: 0.7% | Activity [18]: 0.8% | Activity [19]: 6.1% | Activity [20]: 60.4%
SMILES: Oc1cccc(CNc2ncnc3c2ncn3C2CCCCO2)c1 (stereo unspecified)
IC50 (BJ): > 100 µM | Activity (Nicotiana tabacum): 95% | Activity (Amaranthus): 100% | Activity (Triticum aestivum): 140% | IC50 (K562): 81 µM | IC50 (MCF7): > 100 µM
